High-throughput results as filed in PubChem.
The list is not random: actives were taken first. Their share in the collection is about 3.3%.
CendR NRP1 mod – modulators of CendR peptide binding to NRP-1, primary screen, biochemical, fluorescence polarization, uHTS | Neuropilin-1 (Homo sapiens), O14786 | FAM-RPARPAR peptide binding to NRP-1 | inhibition, % at 25 µM | hit rate 0.85% among 360,000;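 active = inhibition or corrected inhibition above about 18%, plus a signal ratio from 0.5 to 1.5, limit read from the data, passing the limit was not always enough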
SENP8 block-1 – human SENP8 protease inhibitors, primary screen, biochemical, fluorescence, Nedd8 protein substrate, uHTS. recombinant SENP8. inhibition, % at 20 µM. hit rate 0.64% among 360,000. AID 602440, 2012; in the data active = inhibition mostly above about 40%, no sharp cut-off; inactive = mostly below about 27%
Target sequence (Q96LD8 whole entry, looked up): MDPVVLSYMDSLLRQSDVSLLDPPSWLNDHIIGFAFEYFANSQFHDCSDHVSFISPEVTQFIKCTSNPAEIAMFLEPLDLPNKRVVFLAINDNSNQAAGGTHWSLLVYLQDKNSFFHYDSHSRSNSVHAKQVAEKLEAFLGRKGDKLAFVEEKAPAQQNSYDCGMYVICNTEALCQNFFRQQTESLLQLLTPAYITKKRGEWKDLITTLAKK
SENP7 inh – SENP7 protease inhibitors, primary screen, biochemical, luminescence, uHTS | Sentrin-specific protease 7 (Homo sapiens), Q9BQF6 | recombinant SENP7, Z-RLRGG-aminoluciferin luminescence, 40 min | inhibition, % at 5 µM | hit rate 1.5% among 330,000;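 active = inhibition above about 50% at the single test dose, limit read from the data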;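 also: plate controls were DMSO with enzyme for no effect and no enzyme buffer wells for full effect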
SENP1 inh – human SENP1 catalytic domain inhibitors, primary screen, biochemical, FRET, uHTS. hit rate 0.21% among 360,000. Sentrin-specific protease 1 (Homo sapiens), Q9P0U3. recombinant SENP1 catalytic domain, CyPet-SUMO1-YPet FRET cleavage. AID 624204, 2012. inhibition, % at 10 µM;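 active = inhibition at least 30% at 10 µM, raw YFP signal under a set limit, fluorescence ratio 0.5 to 1.5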;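 also: 0% = enzyme with DMSO and 100% = no enzyme wells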
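Test system: recombinant human SENP1 catalytic domain, His6-tagged / Medium: pH 8 Tris buffer with EDTA, NaCl, BME, BSA, NP40, catalase / Also added: SUMO1 FRET substrate flanked by Cypet and Ypet, 25 nM / Times: 50 min reaction at room temperature / Signal: FRET, CFP and YFP emission / Control set: no-enzyme low control and enzyme-plus-DMSO high control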
SENP6 inh – SENP6 protease inhibitors, primary screen, biochemical, luminescence, uHTS | Sentrin-specific protease 6 (Homo sapiens), Q9GZR1 | hit rate 1.8% among 330,000 | AID 2599, 2010 | Recombinant SENP6 catalytic domain, aminoluciferin luminescence | inhibition, % at 10 µM;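 active = inhibition above about 50% at the single tested dose, limit read from the data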;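 also: plate controls were DMSO wells with enzyme for no effect and DMSO wells lacking enzyme for full effect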
SENP8 block-2 – SENP8 protease inhibitors, primary screen, biochemical, luminescence. Sentrin-specific protease 8 (Homo sapiens), Q96LD8. purified SENP8, Z-RLRGG-aminoluciferin cleavage. inhibition, % at 10 µM. hit rate 1.2% among 330,000. AID 2540, 2010; in the data active = inhibition above about 50%
SENP8 conf – SENP8 protease inhibitors, retest, confirmation, biochemical, luminescence, single concentration. shares compounds with SENP7 inh. Recombinant SENP8, Z-RLRGG-aminoluciferin luminescence, 60 min. inhibition, % at 12.5 µM. AID 488912, 2010. hit rate 40% among 6,200;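 active = mean inhibition across replicates above about 50%, limit read from the data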
SENP6 confirm – SENP6 protease inhibitors, confirmation, biochemical, luminescence, single concentration; shares compounds with SENP7 inh; recombinant SENP6, Z-RLRGG-aminoluciferin luminescence; inhibition, % at 12.5 µM; hit rate 58% among 6,200
SENP7 conf – SENP7 protease inhibitors, retest, confirmation, biochemical, luminescence, single concentration. shares compounds with SENP7 inh. recombinant SENP7, Z-RLRGG-aminoluciferin luminescence, 40 min. inhibition, % at 12.5 µM. hit rate 69% among 6,200. AID 488917, 2010
Casp3 select – caspase-3 protease inhibitors, confirmation, selectivity assay for SENP inhibitor project, biochemical, single concentration; shares compounds with SENP7 inh; purified caspase-3, Z-DEVD-aminoluciferin luminescence, 60 min; inhibition, % at 12.5 µM; hit rate 60% among 6,200; AID 488918, 2010;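 active = mean inhibition above about 50%, limit read from the data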;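 also: plate controls were enzyme with DMSO for no effect and wells without caspase-3 for full effect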
Target sequence (P42574 28-227 limits assumed): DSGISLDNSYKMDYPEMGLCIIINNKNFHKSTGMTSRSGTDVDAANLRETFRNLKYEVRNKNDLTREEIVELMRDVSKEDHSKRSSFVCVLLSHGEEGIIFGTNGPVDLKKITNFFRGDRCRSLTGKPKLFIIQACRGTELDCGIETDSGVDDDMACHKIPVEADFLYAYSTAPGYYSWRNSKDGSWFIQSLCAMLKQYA
SENP luc ctr – interferes with luciferase luminescence in SENP counter-screen | shares compounds with SENP7 inh | Pre-incubated SENP8/Z-RLRGG-aminoluciferin, luciferase luminescence interference | inhibition, % at 12.5 µM | hit rate 39% among 6,200;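 active = mean inhibition above about 50% when retested at one dose, limit read from the data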;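 also: plate controls were DMSO wells with completed reaction for no effect and substrate without enzyme for full effect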
* marks the source's active call; other numbers are inactive results; i = inactive; · = no result given.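 The calls were made as follows, unless noted: active = mean inhibition above about 50% in the one-dose retest (limit read from the data); inactive = the rest.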

SMILES | CendR NRP1 mod | SENP8 block-1 | SENP7 inh | SENP1 inh | SENP6 inh | SENP8 block-2 | SENP8 conf | SENP6 confirm | SENP7 conf | Casp3 select | SENP luc ctr
COc1ccc(-c2coc3cc(O)c(OC)cc3c2=O)cc1 | 9 | -495 | 53* | -2 | 46 | 39 | 27 | 27 | 75* | 75* | 56*
Cc1cc(=O)oc2cc(OCC(=O)NCCc3c[nH]c4ccc(F)cc34)ccc12 | 18 | -34 | -5 | 2 | -17 | 11 | · | · | · | · | ·
O=C(Nc1ccc(S(=O)(=O)N2CCOCC2)cc1)c1ccc2c(c1)S(=O)(=O)c1ccccc1C2=O | -10 | 19 | 2 | 1 | -8 | 3 | · | · | · | · | ·
Oc1ccc(-c2csc(Nc3ccccn3)n2)cc1O | 7 | -11 | 37 | -1 | 87* | 61* | 78* | 79* | 92* | 49 | 81*
O=C(COC(=O)Cc1ccccc1F)Nc1ccc(SC(F)F)cc1 | 7 | 4 | 0 | 4 | -8 | -8 | · | · | · | · | ·
N/C(=N\OC(=O)c1cccc(Cl)c1)c1cccnc1 | -10 | 16 | 15 | -1 | 46 | 7 | · | · | · | · | ·
Cc1ccc(-c2cc(C(=O)N/N=C/c3ccccc3O)n[nH]2)o1 | 3 | 6 | 52* | -39 | 67* | 49 | -1 | -3 | 86* | 53* | 30
Cc1ccc(C(=O)CSc2ccccn2)cc1 | 5 | 15 | 51* | 1 | 69* | 51* | 5 | 35 | -11 | 76* | 68*
O=C(Nc1ccccc1-c1ccccc1)c1ccccc1 | 5 | -11 | -4 | 2 | -4 | -2 | · | · | · | · | ·
COc1cc(C)nc(NS(=O)(=O)c2ccccc2Cl)n1 | -7 | 5 | 52* | -1 | 4 | -7 | -25 | -17 | -6 | -5 | -6
O=C1/C(=C/c2ccc(F)cc2)CCC1C1CCCC1 (configuration not stated) | -8 | 12 | 62* | 1 | 42 | 62* | 31 | 31 | 44 | 54* | 27
Cc1ccc(N=Nc2c(=O)[nH]n3c(=O)cc(C)[nH]c23)cc1 | 10 | 37 | 43 | 0 | 76* | 54* | -16 | 18 | 60* | 61* | 45
CCOC(=O)c1cccc(NC(=O)CCS(=O)(=O)c2cccc3nsnc23)c1 | 9 | 28 | -8 | -1 | -8 | -11 | · | · | · | · | ·
Cc1cccc(NC(=O)c2cc3ccccc3oc2=O)c1 | -1 | 12 | 97* | 2 | 88* | 64* | -6 | 9 | 7 | 18 | 10
Cc1ccc(O)c(NC(=O)c2cc(-c3ccccc3)on2)c1 | -31 | 17 | 45 | 0 | 18 | -6 | · | · | · | · | ·
CC1=NN(c2ccccc2)C(=O)/C1=C\C=C\c1ccccc1 | -11 | 32 | 2 | 2 | -2 | 3 | · | · | · | · | ·
CN(C)c1ccc(/C=N/Nc2nc3ccccc3o2)cc1 | 6 | -291 | 97* | 0 | 78* | 77* | 22 | 79* | 97* | 44 | 11
